The list is not random: actives were taken first. Their share in the collection is about 3.5%.
MrgX1 antagonist = antagonists of human MrgX1 receptor | Q96LB2 | 310,000 tested, 1.3% active | MRGX1-HEK293 calcium flux, Fluo-4, BAM8-22 antagonism; stronger effect = lower value | B-score at 10 µM | AID 588676;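 active = calcium-response B-score plate-corrected more than 3 library SD below zero, starting fluorescence within 5 deviations, no agonist response on first addition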;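 also: peak minus trough fluorescence over baseline after final BAM8-22 challenge near maximal dose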
Target sequence (Q96LB2 whole entry, looked up): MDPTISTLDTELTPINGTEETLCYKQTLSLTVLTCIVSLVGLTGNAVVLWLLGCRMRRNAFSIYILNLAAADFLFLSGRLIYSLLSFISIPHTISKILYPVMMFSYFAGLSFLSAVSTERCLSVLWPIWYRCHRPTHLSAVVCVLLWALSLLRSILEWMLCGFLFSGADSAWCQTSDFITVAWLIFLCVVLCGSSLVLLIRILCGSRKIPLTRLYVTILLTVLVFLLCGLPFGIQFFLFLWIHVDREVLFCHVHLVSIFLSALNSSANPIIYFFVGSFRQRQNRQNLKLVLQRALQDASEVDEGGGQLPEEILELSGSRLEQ
RGS4 act = RGS4 potentiation or activation; HEK293 M3R/inducible RGS4, carbachol calcium flux Fluo4; stronger effect = lower value; 310,000 tested, 0.92% active; B-score at 10 µM;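 active = B-score of the integrated calcium signal more than 4 SD below the library mean, with starting fluorescence not abnormally high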;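 also: negative B-score means reduced calcium response which marks RGS4 activation or potentiation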
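Material: Inducible-RGS4 HEK293 cells carrying M3 receptor; also added: carbachol at ECmax as muscarinic agonist stimulus; incubation: compound preincubation 20 min at room temperature before agonist; signal: Fluo4-AM (2 µM) calcium-flux fluorescence, kinetic read; measure: integrated calcium ratio converted to B score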
RGS4 inh = inhibitors of human RGS4 | P49798 | HEK293 M3R/RGS4 inducible, Fluo-4 calcium flux; stronger effect = higher value; triggered by carbachol at its EC20 | B-score at 10 µM | 310,000 tested, 0.45% active | AID 463165;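 active = B-score, a plate-corrected calcium signal, over three deviations above library mean, with baseline fluorescence within five deviations of library mean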;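 also: RGS4 expression induced by doxycycline in cells with stable M3 receptor; B-score is computed from the integrated fluorescence ratio over baseline after carbachol; higher B-score means a larger calcium signal and so more RGS4 inhibition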
Target sequence (P49798 whole entry, looked up): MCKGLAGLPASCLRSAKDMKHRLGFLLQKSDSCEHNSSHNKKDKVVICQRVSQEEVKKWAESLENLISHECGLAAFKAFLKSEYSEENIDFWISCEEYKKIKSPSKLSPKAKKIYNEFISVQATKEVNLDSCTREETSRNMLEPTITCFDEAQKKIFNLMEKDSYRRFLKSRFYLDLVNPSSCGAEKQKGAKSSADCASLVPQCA
MrgX1 PAM = human MrgX1 positive allosteric modulation, primary screen | Q96LB2 | MrgX1-HEK293, Fluo-4 calcium flux, FDSS; stronger effect = higher value | B-score at 10 µM | 310,000 tested, 0.63% active | AID 588675;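 active = plate-corrected calcium response at least 3 library SD above typical, normal starting fluorescence, not activating the receptor alone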;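 also: compound read alongside a low EC10 to EC30 dose of BAM8-22 agonist; peak minus trough fluorescence over baseline measured at the second addition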
MrgX1 ag = agonists of human MrgX1 receptor; 310,000 tested, 0.44% active; MrgX1-HEK293 cells, Fluo-4 calcium fluorescence, agonist mode; stronger effect = higher value; Q96LB2; B-score at 10 µM;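 active = calcium response B-score plate-corrected fluorescence ratio at least 3 library SD, with starting fluorescence B-score inside 5 SD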
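System – MrgX1-expressing HEK293 cells · Incubation – cells plated overnight, dye loaded 0.5 h 37 °C, 0.5 h room temperature · Technique – kinetic Fluo-4 NW fluorescence of intracellular calcium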
Numbers without * were called inactive; i = inactive; · = no result given.

SMILES	MrgX1 antagonist	RGS4 act	RGS4 inh	MrgX1 PAM	MrgX1 ag
Cc1ccc(C)c2[nH]c(=O)c(CN(CC3CCCO3)C(=O)NC3CCCCC3)cc12 (stereo not given)	i	i	i	i	i
CN(Cc1ccccc1)S(=O)(=O)c1ccc(S(=O)(=O)N(Cc2ccc(F)cc2)C2CCCC2)cc1	-4.6*	i	i	i	i
C/C(=N\NC(=S)NC1CCCCC1)c1ccc(Cl)c(Cl)c1	-4.9*	i	i	i	i
O=C(NCC1CCCO1)c1cc([N+](=O)[O-])ccc1Cl (stereo not given)	i	i	i	i	i
O=C(NC(=S)NCc1ccco1)c1ccccc1[N+](=O)[O-]	i	i	i	i	i
Nc1c2c(nc3ccc(Br)cc13)N(c1ccccc1)CC2	i	·	·	i	i
CC(=O)c1c(C)[nH]c(C(=O)NCCc2c[nH]c3ccccc23)c1C	i	i	i	i	i
OCCCNC(=S)Nc1ccc(Br)cc1Cl	i	i	i	i	i
COc1ccccc1OCCCN1C(=O)C(=O)c2cccc(C)c21	i	i	i	i	28*
CCC(C)c1ccc(O)c(NC(=O)c2cccnc2)c1 (stereo not given)	i	i	i	i	i
Cc1ccc(/C=C/C(=O)Nc2ccc(S(=O)(=O)Nc3ncccn3)cc2)cc1	i	i	i	i	i
C=CCSC1=C(C#N)C2(CCCCC2)C(C#N)C(=O)N1 (stereo not given)	-7.7*	i	i	i	i
O=C(C1CCC(=O)N1C1CCCCC1)N1CCN(c2ccc(F)cc2)CC1 (stereo not given)	i	i	i	i	i
CCc1cccc(CC)c1NC(=O)COn1nnc2ccc(C(F)(F)F)cc21	i	i	i	i	i
Cc1ccc(Cl)cc1NC(=O)CC1NCCNC1=O (stereo not given)	i	i	i	i	i
C=CCn1c(N)cc(=O)nc1SCC(=O)Nc1ccc(C(=O)OCC)cc1	i	i	i	i	i
CC(=O)C(C(C)=O)c1cc(NS(=O)(=O)c2ccccc2)ccc1NS(=O)(=O)c1ccccc1	i	i	i	13*	i
N#C/C(=C\c1ccc(O)c(O)c1)S(=O)(=O)c1ccccc1	i	i	i	14*	i
COc1ccc(S(=O)(=O)NCC(c2ccco2)N2CCc3ccccc32)cc1 (stereo not given)	i	i	i	i	i
COc1ccc(CN(CCNC(=O)CCCCC(=O)NCCN(Cc2ccc(OC)cc2)C(C)C)C(C)C)cc1	i	-9.2*	i	i	i
C=C(C)[C@@H]1CCC2(C(=O)O)CC[C@]3(C)[C@H](CC[C@@H]4[C@@]5(C)CCC(=O)C(C)(C)[C@@H]5CC[C@]43C)[C@@H]12 (stereo not given in full)	-8.3*	i	i	i	i
NC(=S)Cc1ccc(Cl)cc1Cl	i	i	i	i	i
CCOC(=O)c1c(CC(C)C)csc1N	i	i	i	i	i
N#C[C@H]1C2OC2c2ccccc2N1C(=O)c1ccccc1 (stereo not given in full)	-7.9*	i	i	i	i
C=C1CSc2nc3ccccc3c(=O)n21	i	i	i	i	i
SMILES	MrgX1 antagonist	RGS4 act	RGS4 inh	MrgX1 PAM	MrgX1 ag
Cc1ccc(NS(=O)(=O)c2cc([N+](=O)[O-])ccc2N/N=C/c2sc(N3CCOCC3)nc2-c2ccccc2)c(C)c1	-9.4*	i	i	i	i
Cn1c(=O)c(C(=O)COC(=O)c2cc(C(F)(F)F)nc3c(C(F)(F)F)cccc23)c(N)n(CC2CC2)c1=O	-7.5*	-8.9*	i	i	i
CC(=O)Nc1ccc(Sc2ccccc2C(=O)O)cn1	i	i	i	i	i
COc1cc(/C=C2\SC(=S)N(NC(=O)c3cccnc3)C2=O)ccc1O	-6.7*	i	i	i	i
Brc1ccccc1/C=N/Nc1ccc2ccccc2n1	i	i	i	11*	i
O=C(NC(=S)Nc1ccccc1Cl)c1ccco1	i	i	i	i	i
O=C(CNC(=O)C(c1ccccc1)c1ccccc1)N/N=C/c1ccc(O)cc1O	-5.7*	i	i	i	i
Cc1ccc(C(=O)NC2CCN(CC(=O)Nc3ccccc3Cl)CC2)cc1	i	i	i	i	i
CCCCNc1c(-c2ccc(-c3ccc(C(C)=O)cc3)c(OC)c2)nc2cnccn12	i	-11*	i	i	i
Cc1ccc(S(=O)(=O)N(C)C)cc1NC(=O)c1cc(C(C)(C)C)nn1Cc1ccccc1	i	i	i	i	i
O=C(c1ccccc1[N+](=O)[O-])N1CC2C3C=CC(C3)C2C1 (stereo not given)	i	-7.1*	i	i	i
Cc1ccc(CNC(=O)c2oc3ccc(S(=O)(=O)N4CCC5(CC4)OCCO5)cc3c2C)cc1	i	-8.4*	i	i	i
COc1ccc(C2=CC(=O)CC(c3ccc(F)cc3)C2)cn1 (stereo not given)	i	i	i	10*	i
CCc1cc[n+](-c2nc3ccccc3nc2[N-]S(=O)(=O)c2ccc(Br)s2)cc1	-6.5*	i	i	i	i
COc1ccc(S(=O)(=O)N2CCN(c3nc4ccccc4nc3-n3nc(C)cc3C)CC2)cc1	·	i	i	·	·
O=C(NCc1ccccn1)C1CCCN(Cc2cnn(-c3ccccc3)c2-n2cccc2)C1 (stereo not given)	i	-7.3*	i	i	i
CC1=C(C)/C(=N\OS(=O)(=O)c2ccccc2)C=CC1=O	i	i	i	i	33*
CC(C)OC(=O)c1sc2nc(-c3ccccc3)ccc2c1N	i	i	i	i	i
CS(=O)(=O)NNC(=O)Cn1nnc(-c2ccc(OCc3ccccc3Cl)cc2)n1	i	i	i	9.6*	i
COc1ccccc1C(=O)NC(=O)COC(=O)Cc1ccccc1[N+](=O)[O-]	i	i	i	i	i
C(=Nc1cccc2c(N=Cc3ccco3)cccc12)c1ccco1	i	i	i	i	39*
O=C1/C(=C/c2ccccc2)CCC1C1CCCC1 (stereo not given)	i	i	i	i	i
CCSc1nc2ccccc2n1CC(=O)O	i	i	i	i	i
O=C1C(=Cc2cccs2)C(=O)c2ccccc21	i	i	i	i	32*
NC(=S)N/N=C/C=C/c1ccccc1	i	i	i	i	i
COc1ccc2nc(N3C(=O)/C(=C/c4ccccc4)NC3=S)sc2c1	i	i	i	6.8*	i
CN1CCc2c(sc(NC(=O)c3ccc4ccccc4c3)c2C(N)=O)C1	i	i	i	i	38*
C=CCn1c(-c2cccc([N+](=O)[O-])c2)n[nH]c1=S	i	i	i	i	i
N#CCSc1nnc(-c2ccc3c(c2)OCO3)o1	i	i	i	i	i

Screening results: PubChem BioAssay, Johns Hopkins Ion Channel Center
